High-throughput results as filed in PubChem.
In the library only some 2.5% were active in any assay of this set; here they are far more common.
TCR-CD3 inh: human TCR-CD3 binding inhibition; hit rate 0.37% among 360,000; TAMRA-labeled TCR probe fluorescence, biochemical; AID 651800; inhibition, % at 9.4 µM; in the data active = inhibition above about 19%;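 also: recombinant mutant TCR 2C K166C tagged with TAMRA read by polarization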
mABHD4 FP: ABHD4 (mouse) inhibition, primary FP screen. Q8VD66. inhibition, % at 8.92 µM. hit rate 0.54% among 370,000. AID 720543. purified mABHD4, FP-Rh probe fluorescence polarization;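 active = inhibition exceeding the mean over every tested compound plus 3 SD, cut at about 30% in these data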
Target sequence (Q8VD66 whole entry, looked up): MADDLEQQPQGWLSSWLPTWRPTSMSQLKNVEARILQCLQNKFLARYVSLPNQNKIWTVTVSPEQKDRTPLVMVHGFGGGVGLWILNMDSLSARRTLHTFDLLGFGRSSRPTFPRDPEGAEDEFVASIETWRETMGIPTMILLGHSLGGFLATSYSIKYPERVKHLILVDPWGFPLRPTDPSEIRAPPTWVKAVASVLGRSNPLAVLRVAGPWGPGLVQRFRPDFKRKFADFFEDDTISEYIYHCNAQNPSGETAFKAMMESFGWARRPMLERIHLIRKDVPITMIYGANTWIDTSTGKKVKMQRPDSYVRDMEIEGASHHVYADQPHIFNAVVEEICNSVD
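Material: mouse ABHD4 enzyme, wild type; Benchmarks: S159A mutant high control, sample median low control; Buffer or medium: HEPES pH 7.0, NaCl, Pluronic buffer; Signal: fluorescence polarization; Read-out: percent inhibition of probe binding, normalized to plate controls; Timing: pre-incubation 45 min, probe exposure 60 min, at 25 °C; Dosing: 8.92 µM, single dose.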
HTRA1 inhibitor: blocks human HTRA1 serine peptidase; recombinant HTRA1, FP-rhodamine activity-based probe, fluorescence polarization; inhibition, % at 5.96 µM; hit rate 0.5% among 340,000; in the data active = inhibition above about 36%
SIAE primary: human SIAE inhibition, primary screen | Q9HAT2 | SIAE FP-Rh probe binding, fluorescence polarization | inhibition, % at 9.66 µM | hit rate 0.69% among 370,000;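 active = inhibition above a cutoff: mean of compounds within the control limits plus 3 SD of those, cut at about 17% in these data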
PRMT1 inh: blocks human protein arginine methyltransferase 1; recombinant PRMT1, activity-based probe fluorescence polarization; inhibition, % at 2.79 µM; hit rate 1.3% among 370,000;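 active = inhibition above about 21% made by adding two undisclosed values, limit read from the data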
Target sequence (Q99873 whole entry, looked up): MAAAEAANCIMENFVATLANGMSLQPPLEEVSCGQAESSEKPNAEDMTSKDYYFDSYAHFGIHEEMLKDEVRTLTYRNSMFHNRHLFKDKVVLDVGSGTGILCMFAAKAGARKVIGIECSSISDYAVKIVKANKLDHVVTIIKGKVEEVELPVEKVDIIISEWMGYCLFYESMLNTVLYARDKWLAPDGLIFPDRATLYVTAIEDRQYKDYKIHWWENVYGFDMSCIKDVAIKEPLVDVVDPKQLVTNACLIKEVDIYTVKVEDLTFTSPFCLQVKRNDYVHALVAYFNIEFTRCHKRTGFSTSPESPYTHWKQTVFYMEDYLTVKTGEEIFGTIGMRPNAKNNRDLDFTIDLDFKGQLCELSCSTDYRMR
SIAE confirm: human SIAE inhibition, confirmation; shares compounds with SIAE primary; SIAE FP-Rh activity-based probe, fluorescence polarization; inhibition, % at 9.66 µM; hit rate 13% among 2,300; AID 1117263;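 active = mean inhibition of the replicates above the hit cutoff set in the primary screen, cut at about 17% in these data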;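 also: inhibitors lower polarization as more probe stays unbound to SIAE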
Of the large screens only hits and unclear results are named; the others gave an inactive call (follow-up assays come after a bar, where shown).

CN1/C(=C\C(=O)Nc2ccc(Br)cc2)C(C)(C)c2ccccc21	SIAE primary 26 | SIAE confirm inactive
CCOC(=O)[C@]12CCCCC/C=C\1N(Cc1ccc(OC)cc1)C(=O)[C@H]2CC(=O)NCCCOC	none (no result: TCR-CD3 inh, HTRA1 inhibitor)
CCOc1ccc(NC(=O)Nc2ccc3c(c2)N(C)C(=O)CS3)cc1	SIAE primary 17.9 | SIAE confirm inactive
Cc1ccc(NCc2ccc(O)c3ncccc23)cc1	none
CC(C)Nc1nc(NCCOc2ccccc2Cl)c2sc(-c3ccccc3)cc2n1	SIAE primary 19 (no result: HTRA1 inhibitor) | SIAE confirm 20
Cc1ccc(/C=N/Nc2ccnc3cc(Cl)ccc23)c(C)c1	SIAE primary 44 | SIAE confirm 59
COc1ccc(-c2nc(C)sc2CC(=O)O)cc1OC	SIAE primary 18 | SIAE confirm inactive
CCC(=O)Nc1nnc(SCCOC)s1	SIAE primary 58 | SIAE confirm inactive
CC(=O)N1CCN(S(=O)(=O)c2ccc3c(c2)oc(=O)n3C)CC1	none (no result: TCR-CD3 inh, HTRA1 inhibitor)
Cc1nc(N2CCN(S(=O)(=O)c3ccc(Br)cc3)CC2)c2c(C)c(C)sc2n1	SIAE primary 18.8 | SIAE confirm inactive
FC(F)(F)C(F)(F)c1nnc2ccc(-n3ccnc3)nn12	SIAE primary 17 | SIAE confirm inactive
COCC(=O)N1[C@H](CO)[C@@H](c2ccc(-c3cccnc3)cc2)[C@H]1CN(C)S(=O)(=O)c1ccccc1[N+](=O)[O-]	none (no result: TCR-CD3 inh, HTRA1 inhibitor)
O=C(c1ccc(Cl)cc1)C1CCN(c2ncnc3sccc23)CC1	none (no result: TCR-CD3 inh, HTRA1 inhibitor)
Cc1nc2ccc(NC(=O)c3ccc(F)cc3Cl)cc2c(=O)[nH]1	none (no result: TCR-CD3 inh, HTRA1 inhibitor)
COc1cc(/C=C2\S/C(=N/S(=O)(=O)Cc3ccccc3)NC2=O)c([N+](=O)[O-])cc1OC	none
O=C1[C@@H](C2CC2)[C@@H]2c3ccccc3C=NN2[C@@H]2c3ccccc3C=NN12	SIAE primary 23 (no result: TCR-CD3 inh, HTRA1 inhibitor) | SIAE confirm inactive
Cc1ccc(S(C)(=O)=O)cc1C(=O)Nc1ccc(S(=O)(=O)Nc2nccs2)cc1	SIAE primary 24 | SIAE confirm inactive
COc1ccc(Br)cc1CNC(=O)Nc1cccs1	SIAE primary 19 | SIAE confirm inactive
CC(C)Cc1nnc(NS(=O)(=O)c2ccc(Cl)cc2)s1	SIAE primary 26.6 | SIAE confirm inactive
O=C(CSc1nnc(SCc2cccc3ccccc23)s1)N/N=C/c1c[nH]c2ccccc12	SIAE primary 29.7 | SIAE confirm inactive
COc1ccc(NC(=O)c2coc(C)c2)cc1	SIAE primary 18.8 | SIAE confirm inactive
CC[n+]1ccc(C[n+]2ccccc2)c2ccccc21	SIAE primary 20.2 | SIAE confirm 21.6
COCc1cc(N2CCNC[C@@H]2C)ccc1N1C[C@@H](C)O[C@@H](C)C1	none (no result: HTRA1 inhibitor)
COC(=O)[C@]12CCCCC=C1N(Cc1ccc(OC)cc1)C(=O)[C@@H]2CC(=O)N1CCOCC1	none (no result: TCR-CD3 inh, HTRA1 inhibitor)
CCN(CC)C(=O)Oc1ccc(Cl)c2cccnc12	none
CCOC(=O)[C@]12CCCC=C1N(Cc1cccc3ccccc13)C(=O)[C@H](CC(=O)NCCc1ccccc1OC)C2	SIAE primary 53 (no result: HTRA1 inhibitor) | SIAE confirm inactive
O=C(NCc1ccco1)C1CCCN(S(=O)(=O)c2ccc(F)cc2)C1 (centres undefined)	none (no result: TCR-CD3 inh, HTRA1 inhibitor)
COc1cccc(C=NNC(=O)CSc2nc3ccccc3[nH]2)c1O	none (no result: TCR-CD3 inh, HTRA1 inhibitor)
Cc1[nH]c2ccc(F)cc2c1CCN1C(=O)OC(C)(C)C1(C)O (centres undefined)	SIAE primary 26 | SIAE confirm inactive
CCOC(=O)N1[C@@H]2C=C(C)[C@@H]2[C@@H]2[C@@H](C)C(=O)N21	SIAE primary 78.2 | SIAE confirm 85.6
CCCCNc1c(-c2cccc(-c3ccc(OC)cc3)c2)nc2cc(C)ccn12	SIAE primary 22 | SIAE confirm inactive
C[C@@H]1CN([C@H](C)CO)C(=O)c2cc(Br)cnc2O[C@@H]1CN(C)C(=O)c1cccc(F)c1	SIAE primary 17 | SIAE confirm inactive
COC(=O)c1cn(-c2ccc(F)cc2)c(=O)c2ccccc12	SIAE primary 18.0 | SIAE confirm inactive
COC(=O)c1ccc2nc(-c3ccc(F)cc3)c(Cc3ccc(OC)cc3C)n2c1	none (no result: HTRA1 inhibitor)
FC(F)(F)c1ccc2c(c1)NCC1CCCN21 (centres undefined)	SIAE primary 18 | SIAE confirm inactive
Cc1ccccc1NC(=S)NCc1ccc2c(c1)cc(C)n2C	none
CCN(c1nc(C)cc(OC)n1)S(=O)(=O)c1ccccc1	SIAE primary 18 | SIAE confirm inactive
COc1ccc(S(=O)(=O)Nc2ccc(N3CCOCC3)cc2)cc1Br	none
COc1ccc(/C=N/NC(=O)c2cccc([N+](=O)[O-])c2)cc1OS(=O)(=O)c1ccc(C)cc1	none
CC(COc1ccc(Br)cc1)CN1CCC(C(O)(c2ccccc2)c2ccccc2)CC1 (centres undefined)	none (no result: TCR-CD3 inh, HTRA1 inhibitor)
COc1ccc(-c2csc3ncnc(N4CCN(S(=O)(=O)c5ccc(C)c(C)c5)CC4)c23)cc1	SIAE primary 18.3 | SIAE confirm inactive
CCN(CC)C(=S)SCC(=O)c1ccccc1	none
CCOc1ccccc1NC(=O)CN1CCc2ccccc2C1	none
CCN(CC(=O)c1c(N)n(C)c(=O)n(C)c1=O)c1cccc2ccccc12	SIAE primary 19.6 | SIAE confirm inactive
COc1ccc(NC(=S)N/N=C/c2cccn2Cc2ccc(F)cc2)cc1	SIAE primary 18.6 | SIAE confirm inactive
CC(C)OC(=O)c1cc2c(ccn2C)n1CC(=O)N(Cc1ccccc1)c1ccccc1	SIAE primary 19 | SIAE confirm inactive
CCCCCN1CCCCC(NC(=O)c2ccc(F)c(F)c2)C1=O (centres undefined)	none (no result: TCR-CD3 inh, HTRA1 inhibitor)
COC(=O)[C@@H]1N=C(c2ccc(OC)cc2)O[C@]12C(=O)N(Cc1cn(Cc3ccccc3)nn1)c1cccc(Cl)c12	none (no result: TCR-CD3 inh, HTRA1 inhibitor)
COc1cccc(Nc2nc3ccc(OC)cc3s2)c1	SIAE primary 20 | SIAE confirm inactive
COc1ccc(CN2C[C@]3(C=C4CCCCC4n4c(=O)n(-c5ccccc5)c(=O)n43)N=C2NC(=O)c2ccccc2)c(OC)c1 (some centres undefined)	none (no result: TCR-CD3 inh, HTRA1 inhibitor)
O=C(CCc1ccccc1)N[C@H]1[C@@H](OC(=O)c2ccco2)CCC[C@]12C(=O)N(Cc1ccccc1)c1ccccc12	none (no result: TCR-CD3 inh, HTRA1 inhibitor)
COc1cc(NC(=O)Nc2nc(C(N)C3CCCCC3)cs2)cc(OC)c1OC (centres undefined)	SIAE primary 21 (no result: HTRA1 inhibitor) | SIAE confirm inactive
CC(CNC(=O)CN1C(=O)NC2(CCOc3ccccc32)C1=O)c1ccccc1 (centres undefined)	SIAE primary 82 | SIAE confirm inactive
COc1ccc(-c2nnc(SCC(=O)Nc3ccc4cn[nH]c4c3)n2Cc2ccco2)cc1	none (no result: TCR-CD3 inh, HTRA1 inhibitor)
COc1ccc(CCNC(=O)c2cc3ccccn3n2)cc1	none (no result: TCR-CD3 inh, HTRA1 inhibitor)
N#C/C(=C\Nc1ccccc1O)c1nc2ccccc2o1	SIAE primary 17.8 | SIAE confirm inactive
